Activity calls are given as the source filed them.
Experiments:
[1] = test system: SF-268; experiment: Tested for cytotoxicity of compound against SF-268 (CNS) cell line; IA means inactive.; format: functional, cell-based; conditions: Homo sapiens
[2] = test system: MCF7; experiment: Tested for cytotoxicity of compound against MCF-7 (breast) cell line; IA means inactive.; format: functional, cell-based; conditions: Homo sapiens
[3] = test system: NCI-H460; experiment: Tested for cytotoxicity of compound against NCI-H460 (lung)cell line; IA means inactive.; format: functional, cell-based; conditions: Homo sapiens
[4] = test system: Mus musculus; experiment: Evaluated in vivo for toxic deaths of mice at 1.50 mg/kg for 10 days by intraperitoneal treatment on UACC-62 melanoma cell line; format: toxicity, organism-based; design: dose 1.5 mg/kg, route intraperitoneal; conditions: ip, 1.5 mg/kg, 240 h
Summary of the method: (§1)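 Nude mice carrying subcutaneous human tumor xenografts, tested at NCI Bethesda; compound given on the stated schedule, intraperitoneally (IP) or intravenously (IV). Three dose levels were tested, and the table reports only the optimal one. Toxic deaths are scored per treatment group alongside tumor weight end points.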

[5] = test system: Mus musculus; experiment: Evaluated in vivo for toxic deaths of mice at 1.00 mg/kg for 7 days by intraperitoneal treatment on AS283 lymphoma cell line; format: toxicity, organism-based; design: dose 1 mg/kg, route intraperitoneal; conditions: ip, 168 h; summary of the method: as §1
[6] = test system: Mus musculus; experiment: Evaluated in vivo for percent growth delay in mice at 1.34 mg/kg for 7 days by intraperitoneal treatment on NCI-H460 non-small cell lung cell line; format: functional
[7] = test system: Mus musculus; experiment: Evaluated in vivo for percent of tumor weight in treated/control of mice at 1.80 mg/kg for 24 (38) days by intravenous treatment on MDA-MB-435 breast cell line; format: functional; conditions: dose 1.8 mg/kg
[8] = test system: Mus musculus; experiment: Evaluated in vivo for toxic deaths of mice at 1.34 mg/kg for 7 days by intraperitoneal treatment on NCI-H460 non-small cell lung cell line; format: toxicity, organism-based; design: dose 1.34 mg/kg, route intraperitoneal; conditions: ip, 168 h; summary of the method: as §1
[9] = test system: Mus musculus; experiment: Evaluated in vivo for percent of tumor weight in treated/control of mice at 1.00 mg/kg for 7 days by intraperitoneal treatment on AS283 lymphoma cell line; format: functional
[10] = test system: Mus musculus; experiment: Evaluated in vivo for percent of tumor weight in treated/control of mice at 1.34 mg/kg for 7 days by intraperitoneal treatment on NCI-H460 non-small cell lung cell line; format: functional
[11] = test system: Mus musculus; experiment: Evaluated in vivo for percent of tumor weight in treated/control of mice at 0.90 mg/kg for 7 days by intraperitoneal treatment on RXF-393 renal cell line; format: functional; conditions: dose 0.9 mg/kg
[12] = test system: Mus musculus; experiment: Evaluated in vivo for percent growth delay in mice at 0.90 mg/kg for 7 days by intraperitoneal treatment on RXF-393 renal cell line; format: functional; conditions: dose 0.9 mg/kg
[13] = Evaluated in vivo for subcutaneous score in hallow fiber assay; format: functional
Summary of the method: (§2)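 NCI hollow fiber preliminary in vivo assay; scores recorded separately for intraperitoneal (ip) and subcutaneous (sc) fiber implantation sites, with an activity criterion applied (Y/N). Procedure detailed in prior work.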

[14] = test system: Mus musculus; experiment: Evaluated in vivo for toxic deaths of mice at 0.90 mg/kg for 5 days by intraperitoneal treatment on HCT-15 colon cell line; format: toxicity, organism-based; design: dose 0.9 mg/kg, route intraperitoneal; conditions: ip, 0.9 mg/kg, 120 h; summary of the method: as §1
[15] = Evaluated in vivo for intraperitoneal score in hallow fiber assay; format: functional; summary of the method: as §2
[16] = test system: Mus musculus; experiment: Evaluated in vivo for percent growth delay in mice at 1.50 mg/kg for 10 days by intraperitoneal treatment on UACC-62 melanoma cell line; format: functional; conditions: dose 1.5 mg/kg
[17] = test system: Mus musculus; experiment: Evaluated in vivo for percent growth delay in mice at 0.67 mg/kg for 12 days by intraperitoneal treatment on COLO 205 colon cell line; format: functional
[18] = test system: Mus musculus; experiment: Evaluated in vivo for percent growth delay in mice at 1.80 mg/kg for 24 (38) days by intravenous treatment on MDA-MB-435 breast cell line; format: functional; conditions: dose 1.8 mg/kg
[19] = test system: Mus musculus; experiment: Evaluated in vivo for percent of tumor weight in treated/control of mice at 0.67 mg/kg for 12 days by intraperitoneal treatment on COLO 205 colon cell line; format: functional
[20] = test system: Mus musculus; experiment: Evaluated in vivo for toxic deaths of mice at 0.67 mg/kg for 12 days by intraperitoneal treatment on COLO 205 colon cell line; format: toxicity, organism-based; design: dose 0.67 mg/kg, route intraperitoneal; conditions: ip, 288 h; summary of the method: as §1
[21] = test system: Mus musculus; experiment: Evaluated in vivo for percent growth delay in mice at 0.90 mg/kg for 5 days by intraperitoneal treatment on HCT-15 colon cell line; format: functional; conditions: dose 0.9 mg/kg
[22] = test system: Mus musculus; experiment: Evaluated in vivo for toxic deaths of mice at 0.90 mg/kg for 7 days by intraperitoneal treatment on RXF-393 renal cell line; format: toxicity, organism-based; design: dose 0.9 mg/kg, route intraperitoneal; conditions: ip, 0.9 mg/kg, 168 h; summary of the method: as §1
[23] = test system: Mus musculus; experiment: Evaluated in vivo for percent growth delay in mice at 1.00 mg/kg for 7 days by intraperitoneal treatment on AS283 lymphoma cell line; format: functional
[24] = Evaluated in vivo for intraperitoneal + subcutaneous score in hallow fiber assay; format: functional; summary of the method: as §2
[25] = test system: Mus musculus; experiment: Evaluated in vivo for toxic deaths of mice at 1.80 mg/kg for 24 (38) days by intravenous treatment on MDA-MB-435 breast […] cell line; format: toxicity, organism-based; design: dose 1.8 mg/kg, route intravenous; conditions: 1.8 mg/kg; summary of the method: as §1
[26] = test system: Mus musculus; experiment: Evaluated in vivo for percent of tumor weight in treated/control of mice at 1.50 mg/kg for 10 days by intraperitoneal treatment on UACC-62 melanoma cell line; format: functional; conditions: dose 1.5 mg/kg
[27] = Tested for cytotoxicity (lethal concentration) of compound, activity expressed as MID log LC50; format: functional
Summary of the method: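 MID is the calculated mean of LC50 concentrations (M) across the cell line panel, where LC50 is the half-lethal concentration. It is reported as a log value.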

[28] = test system: Mus musculus; experiment: Evaluated in vivo for percent of tumor weight in treated/control of mice at 0.90 mg/kg for 5 days by intraperitoneal treatment on HCT-15 colon cell line; format: functional; conditions: dose 0.9 mg/kg
[29] = test system: NCI-H460; experiment: Tested for cytotoxicity of compound against NCI-H460 (lung)cell line; Compound was active.; format: functional, cell-based; conditions: Homo sapiens
[30] = test system: SF-268; experiment: Tested for cytotoxicity of compound against SF-268 (CNS) cell line; Compound was active.; format: functional, cell-based; conditions: Homo sapiens
[31] = test system: MCF7; experiment: Tested for cytotoxicity of compound against MCF-7 (breast) cell line; Compound was active.; format: functional, cell-based; conditions: Homo sapiens

Question: Which results are given for `CC(=O)N[C@@H]1[C@H](OCc2ccccc2)OC(CO)C(O)[C@H]1OC(C)C(=O)N[C@H](C)C(=O)N[C@H](CCC(=O)OCCCCNC(=O)c1cccc2cc3ccccc3nc12)C(N)=O` (stereo partly specified)?
Answer: IA [1]: inactive; IA [2]: inactive; IA [3]: inactive

Question: With `CC(=O)N[C@@H]1[C@H](OCc2ccccc2)OC(CO)C(O)[C@H]1OC(C)C(=O)N[C@@H](C(=O)N[C@H](CCC(=O)OCCNC(=O)c1cccc2c(=O)c3ccccc3[nH]c12)C(N)=O)C(C)C` (stereo partly specified) as the compound, how does the IA [1] read?
Answer: inactive

Question: What about the IA [2] of the same compound?
Answer: inactive

Question: And the IA [3]?
Answer: inactive

Question: Which results are given for `CC(=O)N[C@@H]1[C@H](OCc2ccccc2)OC(CO)C(O)[C@H]1OC(C)C(=O)N[C@H](C)C(=O)N[C@H](CCC(=O)OCCCNC(=O)c1cccc2cc3ccccc3nc12)C(N)=O` (stereo partly specified)?
Answer: IA [1]: inactive; IA [2]: inactive; IA [3]: inactive

Question: With `CC(=O)N[C@@H]1[C@H](OCc2ccccc2)OC(CO)C(O)[C@H]1OC(C)C(=O)N[C@H](C)C(=O)N[C@H](CCC(=O)OCCNC(=O)c1cccc2cc3ccccc3nc12)C(N)=O` (stereo partly specified) as the compound, how does the IA [1] read?
Answer: inactive

Question: And the IA [2]?
Answer: inactive

Question: And the IA [3]?
Answer: inactive

Question: What does the source list for `CC(=O)N[C@@H]1[C@H](OCc2ccccc2)OC(CO)C(O)[C@H]1OC(C)C(=O)N[C@H](C)C(=O)N[C@H](CCC(=O)OCCNc1c2ccccc2nc2cccc([N+](=O)[O-])c12)C(N)=O` (stereo partly specified)?
Answer: Toxic deaths [4]: 0; Toxic deaths [5]: 0; Growth delay (T-C/C) [6]: 21%; Tumor weight [7]: 60%; Toxic deaths [8]: 1; Tumor weight [9]: 63%; Tumor weight [10]: 54%; Tumor weight [11]: 81%; Growth delay (T-C/C) [12]: 32%; Score [13]: 8; Toxic deaths [14]: 2; Score [15]: 12; Growth delay (T-C/C) [16]: 2%; Growth delay (T-C/C) [17]: 11%; Growth delay (T-C/C) [18]: 17%; Tumor weight [19]: 75%; Toxic deaths [20]: 0; Growth delay (T-C/C) [21]: 5%; Toxic deaths [22]: 0; Growth delay (T-C/C) [23]: 9%; Score [24]: 20; Toxic deaths [25]: 2; Tumor weight [26]: 89%; MID log LC50 [27]: 6.85 M; Tumor weight [28]: 79%

Question: With `CC(=O)N[C@@H]1[C@H](OCc2ccccc2)OC(CO)C(O)[C@H]1OCC(=O)N[C@H](C)C(=O)N[C@H](CCC(=O)OCCCNC(=O)c1cccc2c(=O)c3ccccc3[nH]c12)C(N)=O` (stereo partly specified) as the compound, how does the Cytotoxicity [29] read?
Answer: Active

Question: And the Cytotoxicity [30]?
Answer: Active

Question: What about the “MID log LC50” value [27] of the same compound?
Answer: 4.04 M

Question: What about the Cytotoxicity [31] of the same compound?
Answer: Active
